The source made the active and inactive calls. The calls are words filed in the database; no cut-off is given here.
Legend:
[1] = tested on: HCT-116; test: Cytotoxicity against human HCT-116 assessed as growth inhibition at 10 uM by NCI protocol relative to control; type: functional; conditions: read-out: GI
Outline: (§1)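 Run by NCI as a single-dose screen at 10 μM across the sixty-cell-line panel, which covers nine human tumour tissue types. The read-out is percent growth inhibition of treated cells relative to untreated cells.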

[2] = tested on: TK-10; test: Cytotoxicity against human TK-10 assessed as growth inhibition at 10 uM by NCI protocol relative to control; type: functional; conditions: read-out: GI
Outline: (§2)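 Run by the NCI under its standard protocol: one dose of 10 μM against a sixty-line panel from nine human tumour tissues. Result given as percent growth inhibition of treated cells relative to untreated cells.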

[3] = tested on: T47D; test: Cytotoxicity against human T47D cells assessed as reduction in cell viability after 3 hrs by MTT assay
[4] = tested on: LOX IMVI; test: Cytotoxicity against human LOX IMVI assessed as growth inhibition at 10 uM by NCI protocol relative to control; type: functional; conditions: read-out: GI; outline: as §1
[5] = tested on: EKVX; test: Cytotoxicity against human EKVX assessed as growth inhibition at 10 uM by NCI protocol relative to control; type: functional; conditions: read-out: GI; outline: as §1
[6] = tested on: UO-31; test: Cytotoxicity against human UO31 assessed as growth inhibition at 10 uM by NCI protocol relative to control; type: functional; conditions: read-out: GI; outline: as §2
[7] = tested on: SK-MEL-5; test: Cytotoxicity against human SK-MEL-5 assessed as growth inhibition at 10 uM by NCI protocol relative to control; type: functional; conditions: read-out: GI; outline: as §1
[8] = tested on: NCI/ADR-RES; test: Cytotoxicity against human NCl/ADR-RES assessed as growth inhibition at 10 uM by NCI protocol relative to control; type: functional; conditions: read-out: GI; outline: as §1
[9] = tested on: PC-3; test: Cytotoxicity against human PC3 assessed as growth inhibition at 10 uM by NCI protocol relative to control; type: functional; conditions: read-out: GI; outline: as §1
[10] = tested on: MDA-MB-435; test: Cytotoxicity against human MDA-MB-435 assessed as growth inhibition at 10 uM by NCI protocol relative to control; type: functional, cell-based; outline: as §1
[11] = tested on: A549; test: Cytotoxicity against human A549 assessed as growth inhibition at 10 uM by NCI protocol relative to control; type: functional; conditions: read-out: GI; outline: as §1
[12] = tested on: HT-29; test: Cytotoxicity against human HT29 assessed as growth inhibition at 10 uM by NCI protocol relative to control; type: functional; conditions: read-out: GI; outline: as §1
[13] = tested on: NCI-H226; test: Cytotoxicity against human NCI-H226 assessed as growth inhibition at 10 uM by NCI protocol relative to control; type: functional; conditions: read-out: GI; outline: as §1
[14] = tested on: BT-549; test: Cytotoxicity against human BT-549 assessed as growth inhibition at 10 uM by NCI protocol relative to control; type: functional; conditions: read-out: GI; outline: as §1
[15] = tested on: SF-268; test: Cytotoxicity against human SF-268 assessed as growth inhibition at 10 uM by NCI protocol relative to control; type: functional; conditions: read-out: GI; outline: as §1
[16] = tested on: K562; test: Cytotoxicity against human K-562 assessed as growth inhibition at 10 uM by NCI protocol relative to control; type: functional; conditions: read-out: GI; outline: as §1
[17] = tested on: CCRF-CEM; test: Cytotoxicity against human CCRF-CEM assessed as growth inhibition at 10 uM by NCI protocol relative to control; type: functional; conditions: read-out: GI; outline: as §1
[18] = tested on: SF-295; test: Cytotoxicity against human SF-295 assessed as growth inhibition at 10 uM by NCI protocol relative to control; type: functional; conditions: read-out: GI; outline: as §1
[19] = tested on: NCI-H23; test: Cytotoxicity against human NCI-H23 assessed as growth inhibition at 10 uM by NCI protocol relative to control; type: functional; conditions: read-out: GI; outline: as §1
[20] = tested on: 786-0; test: Cytotoxicity against human 786-0 assessed as growth inhibition at 10 uM by NCI protocol relative to control; type: functional; conditions: read-out: GI; outline: as §1
[21] = tested on: SNB-75; test: Cytotoxicity against human SNB-75 assessed as growth inhibition at 10 uM by NCI protocol relative to control; type: functional; conditions: read-out: GI; outline: as §2
[22] = tested on: RPMI-8226; test: Cytotoxicity against human RPMI-8226 assessed as growth inhibition at 10 uM by NCI protocol relative to control; type: functional; conditions: read-out: GI; outline: as §1
[23] = tested on: OVCAR-8; test: Cytotoxicity against human OVCAR-8 assessed as growth inhibition at 10 uM by NCI protocol relative to control; type: functional; conditions: read-out: GI; outline: as §1
[24] = tested on: A498; test: Cytotoxicity against human A498 assessed as growth inhibition at 10 uM by NCI protocol relative to control; type: functional; conditions: read-out: GI; outline: as §1
[25] = tested on: MOLT-4; test: Cytotoxicity against human MOLT-4 assessed as growth inhibition at 10 uM by NCI protocol relative to control; type: functional; conditions: read-out: GI; outline: as §1
[26] = tested on: MDA-MB-231; test: Cytotoxicity against human MDA-MB-231 assessed as growth inhibition at 10 uM by NCI protocol relative to control; type: functional; conditions: read-out: GI; outline: as §1
[27] = tested on: OVCAR-4; test: Cytotoxicity against human OVCAR-4 assessed as growth inhibition at 10 uM by NCI protocol relative to control; type: functional; conditions: read-out: GI; outline: as §1
[28] = tested on: DU-145; test: Cytotoxicity against human DU-145 assessed as growth inhibition at 10 uM by NCI protocol relative to control; type: functional; conditions: read-out: GI; outline: as §1
[29] = tested on: UACC-257; test: Cytotoxicity against human UACC-257 assessed as growth inhibition at 10 uM by NCI protocol relative to control; type: functional; conditions: read-out: GI; outline: as §2
[30] = tested on: MCF7; test: Cytotoxicity against human MCF7 assessed as growth inhibition at 10 uM by NCI protocol relative to control; type: functional; conditions: read-out: GI; outline: as §1
[31] = tested on: SR; test: Cytotoxicity against human SR assessed as growth inhibition at 10 uM by NCI protocol relative to control; type: functional; conditions: read-out: GI; outline: as §2
[32] = tested on: SK-MEL-28; test: Cytotoxicity against human SK-MEL-28 assessed as growth inhibition at 10 uM by NCI protocol relative to control; type: functional; conditions: read-out: GI; outline: as §1
[33] = tested on: SK-OV-3; test: Cytotoxicity against human SK-OV-3 assessed as growth inhibition at 10 uM by NCI protocol relative to control; type: functional; conditions: read-out: GI; outline: as §1
[34] = tested on: SW-620; test: Cytotoxicity against human SW-620 assessed as growth inhibition at 10 uM by NCI protocol relative to control; type: functional; conditions: read-out: GI; outline: as §2
[35] = tested on: IGROV-1; test: Cytotoxicity against human IGROVI assessed as growth inhibition at 10 uM by NCI protocol relative to control; type: functional; conditions: read-out: GI; outline: as §1
[36] = tested on: HOP-92; test: Cytotoxicity against human HOP-92 assessed as growth inhibition at 10 uM by NCI protocol relative to control; type: functional; conditions: read-out: GI; outline: as §1
[37] = tested on: NCI-H522; test: Cytotoxicity against human NCI-H522 assessed as growth inhibition at 10 uM by NCI protocol relative to control; type: functional; conditions: read-out: GI; outline: as §1
[38] = tested on: SF-539; test: Cytotoxicity against human […] assessed as growth inhibition at 10 uM by NCI protocol relative to control; type: functional; conditions: read-out: GI; outline: as §1
[39] = tested on: KM12; test: Cytotoxicity against human KM12 assessed as growth inhibition at 10 uM by NCI protocol relative to control; type: functional; conditions: read-out: GI; outline: as §1
[40] = tested on: HL-60; test: Cytotoxicity against human HL60 assessed as growth inhibition at 10 uM by NCI protocol relative to control; type: functional; conditions: read-out: GI; outline: as §1
[41] = tested on: NCI-H460; test: Cytotoxicity against human NCI-H460 assessed as growth inhibition at 10 uM by NCI protocol relative to control; type: functional; conditions: read-out: GI; outline: as §1
[42] = tested on: SK-MEL-2; test: Cytotoxicity against human SK-MEL-2 assessed as growth inhibition at 10 uM by NCI protocol relative to control; type: functional; conditions: read-out: GI; outline: as §1
[43] = tested on: HCT-15; test: Cytotoxicity against human HCT-15 assessed as growth inhibition at 10 uM by NCI protocol relative to control; type: functional; conditions: read-out: GI; outline: as §1

Work on Cc1ccc(-c2csc(NC(=O)CN3CCN(c4cc(=O)[nH]c5ccc(F)cc45)CC3)n2)cc1 yielded an inhibition of growth at 10 µM [1] of 45.2%, an inhibition of growth at 10 µM [2] of 46.3% and an IC50 [3] of 8.41 µM. The inhibition of growth at 10 µM [4] was 23.9%, the inhibition of growth at 10 µM [5] was 42.1% and the inhibition of growth at 10 µM [6] was 35.4%. The inhibition of growth at 10 µM [7] was 44%, the inhibition of growth at 10 µM [8] was 38.4% and the inhibition of growth at 10 µM [9] was 55.9%. The “growth inhibition (GI)” value [10] was “inactive”, the inhibition of growth at 10 µM [11] was 43.7% and the inhibition of growth at 10 µM [12] was 21.5%. The inhibition of growth at 10 µM [13] was 11.7%, the inhibition of growth at 10 µM [14] was 21.5% and the inhibition of growth at 10 µM [15] was 14.5%. It also gave an inhibition of growth at 10 µM [16] of 42.4%, an inhibition of growth at 10 µM [17] of 47% and an inhibition of growth at 10 µM [18] of 20.3%. The inhibition of growth at 10 µM [19] was 21.6%, the inhibition of growth at 10 µM [20] was 25.6% and the inhibition of growth at 10 µM [21] was 32.6%. The inhibition of growth at 10 µM [22] was 51.1%, the inhibition of growth at 10 µM [23] was 23.2% and the inhibition of growth at 10 µM [24] was 56.6%. The inhibition of growth at 10 µM [25] was 53.2%, the inhibition of growth at 10 µM [26] was 19% and the inhibition of growth at 10 µM [27] was 30.6%. It also gave an inhibition of growth at 10 µM [28] of 47.4%, an inhibition of growth at 10 µM [29] of 37.5% and an inhibition of growth at 10 µM [30] of 33.5%. The inhibition of growth at 10 µM [31] was 47.5%, the inhibition of growth at 10 µM [32] was 17.8% and the inhibition of growth at 10 µM [33] was 11%. The inhibition of growth at 10 µM [34] was 37%, the inhibition of growth at 10 µM [35] was 52.6% and the inhibition of growth at 10 µM [36] was 39.7%. It also gave an inhibition of growth at 10 µM [37] of 22.3%, an inhibition of growth at 10 µM [38] of 32.7% and an inhibition of growth at 10 µM [39] of 13.3%. For the same molecule, the inhibition of growth at 10 µM [40] was 40.6%, the inhibition of growth at 10 µM [41] was 21.4% and the inhibition of growth at 10 µM [42] was 10.2%. The inhibition of growth at 10 µM [43] was 37.1%.

— ChEMBL document CHEMBL4819122, “Novel 4-(piperazin-1-yl)quinolin-2(1H)-one bearing thiazoles with antiproliferative activity through VEGFR-2-TK inhibition” (Bioorg Med Chem, 2021)
